According to ChEMBL document CHEMBL4689842, “EUbOPEN Chemogenomics Library wave 1” (2021):
Several values for one entry are separate records, joined by “and”; a condition that tells them apart may be missing. Identical values can stand only once.

Tested on: U2OS
Test: Multiplex assay against U2OS
Assay type: toxicity, cell-based
Details: human
How it was run: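 Hoechst33342, BioTracker Green Microtubule Cytoskeleton Dye, MitoTracker Red and Annexin V Alexa Fluor 680 were added to live cells at seeding, and imaging on a CQ1 microscope at 37°C and 5% CO2 followed compound addition. Gating by CellPathfinder machine learning separated cells into Hoechst high-intensity objects or normal cells, then normal cells into healthy, pyknosed or fragmented nuclei, then pyknosed cells into mitotic or apoptotic. Per cents of healthy-nucleus cells are reported for the tubulin, mitochondrial-mass and membrane-permeability phenotypes.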

[1] = 12 h, 1 µM, compound concentration 1 uM, replicate 1
[2] = 12 h, 1 µM, compound concentration 1 uM, replicate 2
[3] = 12 h, 10 µM, compound concentration 10 uM, replicate 1
[4] = 12 h, 10 µM, compound concentration 10 uM, replicate 2
[5] = 24 h, 1 µM, compound concentration 1 uM, replicate 1
[6] = 24 h, 1 µM, compound concentration 1 uM, replicate 2
[7] = 24 h, 10 µM, compound concentration 10 uM, replicate 1
[8] = 24 h, 10 µM, compound concentration 10 uM, replicate 2
[9] = 48 h, 1 µM, compound concentration 1 uM, replicate 1
[10] = 48 h, 1 µM, compound concentration 1 uM, replicate 2
[11] = 48 h, 10 µM, compound concentration 10 uM, replicate 1
[12] = 48 h, 10 µM, compound concentration 10 uM, replicate 2

How did the “Population Apoptotic (%)” value [1] turn out when `CS(=O)(=O)N1CCCC(NC(=O)[C@H](CCC2CCCCC2)NC(=O)c2ccc(CNC(=O)c3cnc4ccccn34)cc2)C1` (some centres undefined) [SR-302] was run?
The value was 41% [middle of 4 runs].

What about the “Population Fragmented Nuclei (%)” value [1] of the same compound?
Its value is 2% and 6% and 10% and 5%.

And the “Population Healthy Nuclei (%)” value [1]?
Its value is 92% and 78% and 82%.

What about the “Population Membrane Permeable-Phenotype (%)” value [1] of the same compound?
The value was 12% and 6% and 4%.

What about the “Population Mitotic Cells (%)” value [1] of the same compound?
Its value is 80% and 39% and 58%.

And the “Population Normal (%)” value [1]?
The value was 95% and 97% and 96% and 92%.

And the “Population Pyknosed Nuclei (%)” value [1]?
The value was 5% and 10% and 11%.

And the “Population Tubulin-Different-Phenotype (%)” value [1]?
The value was 18% and 32% and 29%.

What about the “Total Cell Count” value [1] of the same compound?
Its value is 258 [middle of 4 runs].

What about the “Population Fragmented Nuclei (%)” value [2] of the same compound?
The value was 8% and 12%.

What about the “Population Healthy Nuclei (%)” value [2] of the same compound?
The value was 90% and 83% and 81% and 76%.

And the “Population Hoechst High Intensity Objects (%)” value [2]?
Its value is 10% and 6% and 16%.

And the “Population Membrane Permeable-Phenotype (%)” value [2]?
The value was 7% [middle of 4 runs].

And the “Population Mitotic Cells (%)” value [2]?
The value was 100% and 60% and 66%.

And the “Population Normal (%)” value [2]?
The value was 89% and 93% and 83%.

And the “Population Pyknosed Nuclei (%)” value [2]?
The value was 8% [middle of 4 runs].

And the “Population Tubulin-Different-Phenotype (%)” value [2]?
The value was 15% and 17% and 14%.

And the “Total Cell Count” value [2]?
The value was 84 [middle of 4 runs].

And the “Population Apoptotic (%)” value [3]?
Its value is 56% [middle of 4 runs].

What about the “Population Fragmented Nuclei (%)” value [3] of the same compound?
Its value is 11% and 10% and 2%.

And the “Population Healthy Nuclei (%)” value [3]?
Its value is 70% and 74% and 75% and 94%.

What about the “Population Hoechst High Intensity Objects (%)” value [3] of the same compound?
Its value is 11% and 5%.

And the “Population Membrane Permeable-Phenotype (%)” value [3]?
Its value is 13% and 12%.

And the “Population Mitotic Cells (%)” value [3]?
The value was 65% [middle of 4 runs].

And the “Population Normal (%)” value [3]?
Its value is 88% and 94%.

And the “Total Cell Count” value [3]?
The value was 185 [middle of 4 runs].

And the “Population Fragmented Nuclei (%)” value [4]?
The value was 12% and 9% and 6%.

And the “Population Healthy Nuclei (%)” value [4]?
The value was 80% and 83% and 86%.

What about the “Population Hoechst High Intensity Objects (%)” value [4] of the same compound?
The value was 7% and 6% and 3%.

What about the “Population Membrane Permeable-Phenotype (%)” value [4] of the same compound?
Its value is 20% [middle of 4 runs].

And the “Population Normal (%)” value [4]?
The value was 92% and 93% and 96%.

What about the “Population Pyknosed Nuclei (%)” value [4] of the same compound?
Its value is 7% and 9% and 4%.

What about the “Total Cell Count” value [4] of the same compound?
Its value is 92 [middle of 4 runs].

And the “Population Apoptotic (%)” value [5]?
Its value is 18% and 31% and 46%.

And the “Population Fragmented Nuclei (%)” value [5]?
Its value is 3% and 6% and 5% and 8%.

And the “Population Healthy Nuclei (%)” value [5]?
The value was 90% and 85% and 87% and 81%.

And the “Population Hoechst High Intensity Objects (%)” value [5]?
Its value is 1% and 2% and 3%.

What about the “Population Membrane Permeable-Phenotype (%)” value [5] of the same compound?
The value was 7% and 6% and 2% and 1%.

And the “Population Mitotic Cells (%)” value [5]?
Its value is 81% and 68% and 53%.

What about the “Population Normal (%)” value [5] of the same compound?
The value was 98% and 97% and 96%.

And the “Population Pyknosed Nuclei (%)” value [5]?
Its value is 6% and 7% and 10%.

And the “Total Cell Count” value [5]?
Its value is 310 [middle of 4 runs].

And the “Population Fragmented Nuclei (%)” value [6]?
The value was 7%.

And the “Population Healthy Nuclei (%)” value [6]?
The value was 91% and 84% and 88% and 93%.

What about the “Population Membrane Permeable-Phenotype (%)” value [6] of the same compound?
Its value is 9% and 8% and 5%.

And the “Population Mitotic Cells (%)” value [6]?
The value was 66% and 50% and 85%.

And the “Population Normal (%)” value [6]?
The value was 89% and 85% and 95%.

What about the “Population Pyknosed Nuclei (%)” value [6] of the same compound?
The value was 1% and 8% and 2%.

And the “Population Tubulin-Different-Phenotype (%)” value [6]?
Its value is 24% [middle of 4 runs].

And the “Total Cell Count” value [6]?
The value was 97 [middle of 4 runs].

And the “Population Apoptotic (%)” value [7]?
The value was 62% [middle of 4 runs].

And the “Population Fragmented Nuclei (%)” value [7]?
The value was 10% and 11% and 5%.

And the “Population Healthy Nuclei (%)” value [7]?
Its value is 72% and 71% and 90%.

And the “Population Hoechst High Intensity Objects (%)” value [7]?
Its value is 8% and 6% and 1%.

What about the “Population Membrane Permeable-Phenotype (%)” value [7] of the same compound?
The value was 11% and 13%.

What about the “Population Mitotic Cells (%)” value [7] of the same compound?
Its value is 51% [middle of 4 runs].

And the “Population Normal (%)” value [7]?
The value was 91% and 93% and 98%.

What about the “Total Cell Count” value [7] of the same compound?
Its value is 265 [middle of 4 runs].

And the “Population Apoptotic (%)” value [8]?
The value was 54% [middle of 4 runs].

And the “Population Fragmented Nuclei (%)” value [8]?
The value was 7% and 1% and 9%.

And the “Population Healthy Nuclei (%)” value [8]?
Its value is 77% and 82% and 89%.

And the “Population Hoechst High Intensity Objects (%)” value [8]?
Its value is 11% and 4% and 5%.

What about the “Population Membrane Permeable-Phenotype (%)” value [8] of the same compound?
Its value is 20% and 16% and 12%.

What about the “Population Mitotic Cells (%)” value [8] of the same compound?
The value was 60% [middle of 4 runs].

And the “Population Normal (%)” value [8]?
The value was 88% and 95% and 94%.

What about the “Population Pyknosed Nuclei (%)” value [8] of the same compound?
The value was 15% and 13%.

And the “Total Cell Count” value [8]?
The value was 91 [middle of 4 runs].

What about the “Population Apoptotic (%)” value [9] of the same compound?
Its value is 40% and 44% and 37%.

And the “Population Fragmented Nuclei (%)” value [9]?
Its value is 4% and 1% and 2%.

What about the “Population Healthy Nuclei (%)” value [9] of the same compound?
The value was 92% and 90%.

And the “Population Hoechst High Intensity Objects (%)” value [9]?
Its value is 1% and 0%.

What about the “Population Membrane Permeable-Phenotype (%)” value [9] of the same compound?
The value was 2%.

What about the “Population Mitochondria Different-Phenotype (%)” value [9] of the same compound?
The value was 15% and 9% and 7%.

And the “Population Mitotic Cells (%)” value [9]?
Its value is 60% and 56% and 62%.

What about the “Population Normal (%)” value [9] of the same compound?
The value was 98% and 99%.

What about the “Population Pyknosed Nuclei (%)” value [9] of the same compound?
Its value is 6% and 5%.

What about the “Population Tubulin-Different-Phenotype (%)” value [9] of the same compound?
Its value is 40% and 18% and 46%.

And the “Total Cell Count” value [9]?
Its value is 466 and 472.

What about the “Population Fragmented Nuclei (%)” value [10] of the same compound?
Its value is 6% and 3%.

What about the “Population Healthy Nuclei (%)” value [10] of the same compound?
Its value is 84% and 88% and 91%.

And the “Population Hoechst High Intensity Objects (%)” value [10]?
Its value is 9% and 2%.

And the “Population Membrane Permeable-Phenotype (%)” value [10]?
The value was 7% and 4% and 1%.

And the “Population Mitochondria Different-Phenotype (%)” value [10]?
The value was 11% and 5%.

What about the “Population Mitotic Cells (%)” value [10] of the same compound?
Its value is 44% and 91% and 66%.

And the “Population Normal (%)” value [10]?
Its value is 90% and 97%.

And the “Population Pyknosed Nuclei (%)” value [10]?
The value was 9% and 8%.

What about the “Population Tubulin-Different-Phenotype (%)” value [10] of the same compound?
Its value is 30% and 26% and 12%.

What about the “Total Cell Count” value [10] of the same compound?
The value was 93 and 189 and 109.

What about the “Population Apoptotic (%)” value [11] of the same compound?
Its value is 70% and 57%.

What about the “Population Fragmented Nuclei (%)” value [11] of the same compound?
Its value is 10%.

And the “Population Healthy Nuclei (%)” value [11]?
Its value is 74% and 73% and 72%.

And the “Population Hoechst High Intensity Objects (%)” value [11]?
The value was 8%.

And the “Population Membrane Permeable-Phenotype (%)” value [11]?
Its value is 7% and 4%.

What about the “Population Mitochondria Different-Phenotype (%)” value [11] of the same compound?
The value was 39% and 36% and 30%.

And the “Population Mitotic Cells (%)” value [11]?
Its value is 29% and 42%.

What about the “Population Normal (%)” value [11] of the same compound?
Its value is 91%.

And the “Population Pyknosed Nuclei (%)” value [11]?
The value was 16% and 17%.

And the “Population Tubulin-Different-Phenotype (%)” value [11]?
The value was 40% and 38% and 30%.

And the “Total Cell Count” value [11]?
Its value is 243 and 658 and 261.

And the “Population Apoptotic (%)” value [12]?
Its value is 76% and 46% and 90%.

What about the “Population Fragmented Nuclei (%)” value [12] of the same compound?
The value was 9% and 6% and 8%.

And the “Population Healthy Nuclei (%)” value [12]?
The value was 75% and 79% and 80%.

What about the “Population Hoechst High Intensity Objects (%)” value [12] of the same compound?
Its value is 7% and 5% and 1%.

What about the “Population Membrane Permeable-Phenotype (%)” value [12] of the same compound?
Its value is 20% and 16%.

And the “Population Mitochondria Different-Phenotype (%)” value [12]?
The value was 59% and 41% and 44%.

And the “Population Normal (%)” value [12]?
The value was 92% and 94% and 98%.

What about the “Population Pyknosed Nuclei (%)” value [12] of the same compound?
Its value is 15% and 13% and 10%.

What about the “Population Tubulin-Different-Phenotype (%)” value [12] of the same compound?
The value was 48% and 33% and 39%.

What about the “Total Cell Count” value [12] of the same compound?
The value was 146 and 92 and 114.
